ChEMBL document CHEMBL1153955, “Indolylarylsulfones bearing natural and unnatural amino acids. Discovery of potent inhibitors of HIV-1 non-nucleoside wild type and resistant mutant strains reverse transcriptase and coxsackie B4 virus” (J Med Chem, 2009)

Legend:
[1] = system: Respiratory syncytial virus; test: Antiviral activity against RSV Long in human HeLa cells assessed as protection against virus-induced cytopathicity; format: functional, organism-based
Outline: (§1)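 Confluent cell monolayers inoculated with 100 CCID₅₀ virus. After 1-2 h adsorption, residual virus removed and cultures incubated with varying compound concentrations. Cytopathicity scored once it reached completion in untreated infected controls. EC₅₀ = dose reducing virus-induced cytopathogenicity by 50%.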

[2] = system: Vesicular stomatitis virus; test: Antiviral activity against VSV in human HeLa cells assessed as protection against virus-induced cytopathicity; format: functional, organism-based
[3] = system: Human immunodeficiency virus 1; test: Antiviral activity against HIV1 3B in human CEM cells assessed as protection against virus-induced cytopathicity after 4 days; format: functional, organism-based; settings: Human immunodeficiency virus 1, 3B, CCRF-CEM, 96 h
Outline: (§2)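 CEM cells (~3 × 10⁵ cells/mL) infected with ~100 CCID₅₀ per mL of HIV-1 (IIIB) or HIV-2 (ROD), then seeded into wells containing compound dilutions. After 4 days at 37 °C, syncytium (giant cell) formation was examined microscopically. EC₅₀ = concentration protecting CEM cells from HIV cytopathicity by 50%.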

[4] = system: Human immunodeficiency virus 2; test: Antiviral activity against HIV2 ROD in human CEM cells assessed as protection against virus-induced cytopathicity after 4 days; format: functional, organism-based; settings: Human immunodeficiency virus 2, ROD, CCRF-CEM, 96 h; outline: as §2
L1210 = test: Antiproliferative activity against mouse L1210 cells after 2 days; format: cell-based; settings: L1210, 48 h
Outline: (§3)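 Cells seeded at 5 × 10⁴ to 7.5 × 10⁴ cells/200 µL with or without serial compound dilutions; incubated at 37 °C for 2 days (L1210) or 3 days (Molt4/C8, CEM). Cell numbers counted with a Coulter counter. CC₅₀ = concentration reducing proliferation by 50% versus untreated controls, read from plots of cell number (% of control) against concentration. Means of at least two independent experiments.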

[5] = Antiproliferative activity against human Molt4/C8 cells after 3 days; format: cell-based; settings: MOLT-4, 72 h; outline: as §3
CCRF-CEM = test: Antiproliferative activity against human CEM cells after 3 days; format: cell-based; settings: 72 h; outline: as §3
[6] = molecular target: Human immunodeficiency virus type 1 reverse transcriptase (Human immunodeficiency virus 1, UniProt Q72547); test: Inhibition of HIV1 reverse transcriptase p66/p51; settings: read-out: IC50
[7] = molecular target: Human immunodeficiency virus type 1 reverse transcriptase (Human immunodeficiency virus 1, UniProt Q72547, L100I); test: Inhibition of HIV1 reverse transcriptase p66/p51 L100I mutant; settings: read-out: IC50
Outline: (§4)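 Substrate was 0.5 µg poly(rA)/oligo(dT) 10:1 (0.3 µM 3′-OH ends) with 10 µM [³H]dTTP, at 37 °C. Acid-precipitable radioactivity was counted on GF/C filters after TCA washes.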

[8] = molecular target: Human immunodeficiency virus type 1 reverse transcriptase (Human immunodeficiency virus 1, UniProt Q72547, K103N); test: Inhibition of HIV1 reverse transcriptase p66/p51 K103N mutant; settings: read-out: IC50; outline: as §4
[9] = molecular target: Human immunodeficiency virus type 1 reverse transcriptase (Human immunodeficiency virus 1, UniProt Q72547, Y181I); test: Inhibition of HIV1 reverse transcriptase p66/p51 Y181I mutant; settings: read-out: IC50; outline: as §4
[10] = Cytotoxicity against human HeLa cells assessed as drug level causing microscopically detectable alteration of normal cell morphology after 3 days; format: cell-based
Outline: (§5)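 Serial compound dilutions added to confluent HeLa or Vero monolayers. MCC = minimum concentration causing microscopically detectable alteration of cell morphology after 3 days of incubation.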

[11] = Cytotoxicity against african green monkey Vero cells assessed as drug level causing microscopically detectable alteration of normal cell morphology after 3 days; format: cell-based; settings: chlorocebus sabaeus; outline: as §5
Coxsackievirus B4 [12] = test: Antiviral activity against Coxsackievirus B4 in human HeLa cells assessed as protection against virus-induced cytopathicity; format: functional, organism-based; settings: Enterovirus B; outline: as §1
Coxsackievirus B4 [13] = test: Antiviral activity against Coxsackievirus B4 in african green monkey Vero cells assessed as protection against virus-induced cytopathicity; format: functional, organism-based; settings: Enterovirus B; outline: as §1
Human respirovirus 3 = test: Antiviral activity against Parainfluenza virus type 3 in african green monkey Vero cells assessed as protection against virus-induced cytopathicity; format: functional, organism-based; settings: Human respirovirus 3, Vero; outline: as §1
[14] = system: Mammalian orthoreovirus 1; test: Antiviral activity against Reovirus 1 in african green monkey Vero cells assessed as protection against virus-induced cytopathicity; format: functional, organism-based; settings: Mammalian orthoreovirus 1, Vero; outline: as §1
Sindbis virus = test: Antiviral activity against Sindbis virus in african green monkey Vero cells assessed as protection against virus-induced cytopathicity; format: functional, organism-based; outline: as §1
Punta Toro virus = test: Antiviral activity against Punta Toro virus in african green monkey Vero cells assessed as protection against virus-induced cytopathicity; format: functional, organism-based; outline: as §1
[15] = Cytotoxicity against human HEL cells assessed as drug level causing microscopically detectable alteration of normal cell morphology after 3 days; format: cell-based
Human alphaherpesvirus 1 [16] = test: Antiviral activity against HSV1 KOS in human HEL cells assessed as protection against virus-induced cytopathicity; format: functional, organism-based; settings: Human alphaherpesvirus 1, KOS
Human alphaherpesvirus 2 = test: Antiviral activity against HSV2 G in human HEL cells assessed as protection against virus-induced cytopathicity; format: functional, organism-based; settings: Human alphaherpesvirus 2, strain G; outline: as §1
Vaccinia virus = test: Antiviral activity against Vaccinia virus Lederle in human HEL cells assessed as protection against virus-induced cytopathicity; format: functional, organism-based; settings: Orthopoxvirus vaccinia
[17] = system: Vesicular stomatitis virus; test: Antiviral activity against VSV in human HEL cells assessed as protection against virus-induced cytopathicity; format: functional, organism-based
Human alphaherpesvirus 1 [18] = test: Antiviral activity against thymidine kinase deficient and acyclovir resistant HSV1 KOS in human HEL cells assessed as protection against virus-induced cytopathicity; format: functional, organism-based; settings: Human alphaherpesvirus 1, KOS
[19] = Cytotoxicity against MDCK cells assessed as drug level causing microscopically detectable alteration of normal cell morphology; format: cell-based, Canis lupus familiaris; settings: dog
[20] = Cytotoxicity against MDCK cells by MTS assay; format: cell-based, Canis lupus familiaris; settings: dog
Influenza A virus [21] = test: Antiviral activity against influenza H1N1 virus in MDCK cells assessed as reduction of virus-induced cytopathicity by visual cytopathic effect scoring method; format: functional, organism-based
Influenza A virus [22] = test: Antiviral activity against influenza H1N1 virus in MDCK cells assessed as reduction of virus-induced cytopathicity by MTS method; format: functional, organism-based; settings: Influenza A virus, H1N1, MDCK
Influenza A virus H3N2 [23] = test: Antiviral activity against influenza H3N2 virus in MDCK cells assessed as reduction of virus-induced cytopathicity by visual cytopathic effect scoring method; format: functional, organism-based
Influenza A virus H3N2 [24] = test: Antiviral activity against influenza H3N2 virus in MDCK cells assessed as reduction of virus-induced cytopathicity by MTS method; format: functional, organism-based
Influenza B virus [25] = test: Antiviral activity against influenza B virus in MDCK cells assessed as reduction of virus-induced cytopathicity by visual cytopathic effect scoring method; format: functional, organism-based
Influenza B virus [26] = test: Antiviral activity against influenza B virus in MDCK cells assessed as reduction of virus-induced cytopathicity by MTS method; format: functional, organism-based
[27] = Cytotoxicity against feline CRFK cells by MTS assay; format: cell-based, Felis catus; settings: cat
Feline coronavirus = test: Antiviral activity against Feline coronavirus in feline […] cells assessed as inhibition of virus-induced cytopathicity; format: functional, organism-based; settings: Alphacoronavirus 1
Felid alphaherpesvirus 1 = test: Antiviral activity against Feline herpesvirus in feline […] cells assessed as inhibition of virus-induced cytopathicity; format: functional, organism-based

With Cc1cc(C)cc(S(=O)(=O)c2c(C(=O)NCCS(N)(=O)=O)[nH]c3ccc(Br)cc23)c1 the EC50 [1] was greater than 4 µM, the EC50 [2] was greater than 4 µM and the EC50 [3] was 0.001 µM. For the same molecule, the EC50 [4] was greater than 10 µM, the IC50 (L1210) was 17 µM and the IC50 [5] was 11 µM. The IC50 (CCRF-CEM) was 14 µM, the IC50 [6] was 0.002 µM and the IC50 [7] was 0.013 µM. It also gave an IC50 [8] of 0.529 µM, an IC50 [9] greater than 40 µM and an MCC at 72 h [10] of 20 µM. For the same molecule, the MCC at 72 h [11] was no less than 20 µM, the EC50 (Coxsackievirus B4 [12]) was no less than 4 µM and the EC50 (Coxsackievirus B4 [13]) was 12 µM. The EC50 (Human respirovirus 3) was greater than 20 µM, the EC50 [14] was greater than 20 µM and the EC50 (Sindbis virus) was greater than 20 µM. For the same molecule, the EC50 (Punta Toro virus) was greater than 20 µM, the MCC at 72 h [15] was 20 µM and the EC50 (Human alphaherpesvirus 1 [16]) was greater than 4 µM. The EC50 (Human alphaherpesvirus 2) was greater than 4 µM, the EC50 (Vaccinia virus) was greater than 4 µM and the EC50 [17] was greater than 4 µM. The EC50 (Human alphaherpesvirus 1 [18]) was greater than 4 µM, the MCC [19] was 4 µM and the CC50 [20] was 1.9 µM. It also gave an EC50 (Influenza A virus [21]) greater than 800 µM, an EC50 (Influenza A virus [22]) greater than 800 µM and an EC50 (Influenza A virus H3N2 [23]) greater than 800 µM. The EC50 (Influenza A virus H3N2 [24]) was greater than 800 µM, the EC50 (Influenza B virus [25]) was greater than 800 µM and the EC50 (Influenza B virus [26]) was greater than 800 µM. For the same molecule, the CC50 [27] was 11.9 µM, the EC50 (Feline coronavirus) was greater than 4 µM and the EC50 (Felid alphaherpesvirus 1) was greater than 4 µM.

Cc1cc(C)cc(S(=O)(=O)c2c(C(=O)NCCS(N)(=O)=O)[nH]c3ccc([N+](=O)[O-])cc23)c1 showed an EC50 [1] of 20 µM, an EC50 [2] of no less than 100 µM and an EC50 [3] of 0.0027 µM. For the same molecule, the EC50 [4] was greater than 10 µM, the IC50 (L1210) was 408 µM and the IC50 [5] was 244 µM. It also gave an IC50 (CCRF-CEM) of 200 µM, an IC50 [6] of 0.061 µM and an IC50 [7] of 0.388 µM. It also gave an IC50 [8] of 0.787 µM, an IC50 [9] greater than 40 µM and an MCC at 72 h [10] of no less than 100 µM. The MCC at 72 h [11] was 100 µM, the EC50 (Coxsackievirus B4 [12]) was no less than 20 µM and the EC50 (Coxsackievirus B4 [13]) was greater than 20 µM. For the same molecule, the EC50 (Human respirovirus 3) was greater than 20 µM, the EC50 [14] was greater than 20 µM and the EC50 (Sindbis virus) was greater than 20 µM. The EC50 (Punta Toro virus) was greater than 20 µM, the MCC at 72 h [15] was 20 µM and the EC50 (Human alphaherpesvirus 1 [16]) was greater than 4 µM. For the same molecule, the EC50 (Human alphaherpesvirus 2) was greater than 4 µM, the EC50 (Vaccinia virus) was greater than 4 µM and the EC50 [17] was greater than 4 µM. The EC50 (Human alphaherpesvirus 1 [18]) was greater than 4 µM, the MCC [19] was 20 µM and the CC50 [20] was 32.7 µM. The EC50 (Influenza A virus [21]) was greater than 4 µM, the EC50 (Influenza A virus [22]) was greater than 4 µM and the EC50 (Influenza A virus H3N2 [23]) was greater than 4 µM. For the same molecule, the EC50 (Influenza A virus H3N2 [24]) was greater than 4 µM, the EC50 (Influenza B virus [25]) was greater than 4 µM and the EC50 (Influenza B virus [26]) was greater than 4 µM. It also gave a CC50 [27] greater than 100 µM, an EC50 (Feline coronavirus) greater than 100 µM and an EC50 (Felid alphaherpesvirus 1) greater than 100 µM.

Cc1cc(C)cc(S(=O)(=O)c2c(C(N)=O)[nH]c3ccc(Cl)c(F)c23)c1 showed an EC50 [1] greater than 100 µM, an EC50 [2] greater than 100 µM and an EC50 [3] of 0.001 µM. The EC50 [4] was greater than 10 µM, the IC50 (L1210) was 46 µM and the IC50 [5] was 14 µM. The IC50 (CCRF-CEM) was greater than 28 µM, the IC50 [6] was 0.003 µM and the IC50 [7] was 0.002 µM. For the same molecule, the IC50 [8] was 0.006 µM, the IC50 [9] was 0.029 µM and the MCC at 72 h [10] was greater than 100 µM. It also gave an MCC at 72 h [11] greater than 100 µM, an EC50 (Coxsackievirus B4 [12]) of 27 µM and an EC50 (Coxsackievirus B4 [13]) of 100 µM. For the same molecule, the EC50 (Human respirovirus 3) was greater than 100 µM, the EC50 [14] was greater than 100 µM and the EC50 (Sindbis virus) was greater than 100 µM. The EC50 (Punta Toro virus) was greater than 100 µM, the MCC at 72 h [15] was greater than 100 µM and the EC50 (Human alphaherpesvirus 1 [16]) was greater than 20 µM. It also gave an EC50 (Human alphaherpesvirus 2) greater than 20 µM, an EC50 (Vaccinia virus) greater than 20 µM and an EC50 [17] greater than 20 µM. For the same molecule, the EC50 (Human alphaherpesvirus 1 [18]) was greater than 20 µM, the MCC [19] was 20 µM and the CC50 [20] was 40.6 µM. It also gave an EC50 (Influenza A virus [21]) greater than 4 µM, an EC50 (Influenza A virus [22]) greater than 4 µM and an EC50 (Influenza A virus H3N2 [23]) greater than 4 µM. The EC50 (Influenza A virus H3N2 [24]) was greater than 4 µM, the EC50 (Influenza B virus [25]) was greater than 4 µM and the EC50 (Influenza B virus [26]) was greater than 4 µM. It also gave a CC50 [27] greater than 100 µM, an EC50 (Feline coronavirus) greater than 100 µM and an EC50 (Felid alphaherpesvirus 1) greater than 100 µM.
